According to ChEMBL document CHEMBL1250503, “Stereoselective synthesis and biological evaluation of (R)-rugulactone, (6R)-((4R)-hydroxy-6-phenyl-hex-2-enyl)-5,6-dihydro-pyran-2-one and its 4S epimer” (2010):
Values after ≈ are worked out from the molar mass of the structure shown.

Tests used:
Format in all cases: functional
Bacillus subtilis = assay: Antibacterial activity against Bacillus subtilis MTCC 441 by broth dilution method
Procedure, shortened: (§1)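 Broth dilution per National Committee for Clinical Laboratory (NCCL) standards against a bacterial panel. The read-out is the minimum inhibitory concentration (MIC).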

Staphylococcus aureus = assay: Antibacterial activity against Staphylococcus aureus MTCC 96 by broth dilution method; procedure, shortened: as §1
[1] = system: Staphylococcus epidermidis; assay: Antibacterial activity against Staphylococcus epidermidis MTCC 437 by broth dilution method; procedure, shortened: as §1
Escherichia coli = assay: Antibacterial activity against Escherichia coli MTCC 443 by broth dilution method; procedure, shortened: as §1
Pseudomonas aeruginosa = assay: Antibacterial activity against Pseudomonas aeruginosa MTCC 741 by broth dilution method; procedure, shortened: as §1
Klebsiella pneumoniae = assay: Antibacterial activity against Klebsiella pneumoniae MTCC 39 by broth dilution method; procedure, shortened: as §1
Rhizopus arrhizus [2] = assay: Antifungal activity against Rhizopus oryzae MTCC 262 at 30 ug/ml after 24 to 96 hrs by agar cup diffusion method; details: read-out: DIZ
Procedure, shortened: (§2)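 Agar cup diffusion on autoclaved Potato Dextrose Agar. 0.5 ml of 24 h old test-organism culture was spread over the solidified agar, and 6 mm cups were bored. Compounds were dissolved in DMSO and added to the cups at two concentrations. A clotrimazole control was included. Plates were held at room temperature for 24–96 h, and inhibition zone diameters were measured.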

Aspergillus niger [3] = assay: Antifungal activity against Aspergillus niger MTCC 1344 at 30 ug/ml after 24 to 96 hrs by agar cup diffusion method; details: read-out: DIZ; procedure, shortened: as §2
Candida albicans [4] = assay: Antifungal activity against Candida albicans MTCC 227 at 30 ug/ml after 24 to 96 hrs by agar cup diffusion method; details: read-out: DIZ; procedure, shortened: as §2
Saccharomyces cerevisiae [5] = assay: Antifungal activity against Saccharomyces cerevisiae MTCC 171 at 30 ug/ml after 24 to 96 hrs by agar cup diffusion method; details: read-out: DIZ; procedure, shortened: as §2
Rhizopus arrhizus [6] = assay: Antifungal activity against Rhizopus oryzae MTCC 262 at 100 ug/ml after 24 to 96 hrs by agar cup diffusion method; details: read-out: DIZ; procedure, shortened: as §2
Aspergillus niger [7] = assay: Antifungal activity against Aspergillus niger MTCC 1344 at 100 ug/ml after 24 to 96 hrs by agar cup diffusion method; details: read-out: DIZ; procedure, shortened: as §2
Candida albicans [8] = assay: Antifungal activity against Candida albicans MTCC 227 at 100 ug/ml after 24 to 96 hrs by agar cup diffusion method; details: read-out: DIZ; procedure, shortened: as §2
Saccharomyces cerevisiae [9] = assay: Antifungal activity against Saccharomyces cerevisiae MTCC 171 at 100 ug/ml after 24 to 96 hrs by agar cup diffusion method; details: read-out: DIZ; procedure, shortened: as §2

Structure (SMILES) | MIC (Bacillus subtilis) | MIC (Staphylococcus aureus) | MIC [1] | MIC (Escherichia coli) | MIC (Pseudomonas aeruginosa) | MIC (Klebsiella pneumoniae) | zone of inhibition at 30 µg/mL (Rhizopus arrhizus [2]) | zone of inhibition at 30 µg/mL (Aspergillus niger [3]) | zone of inhibition at 30 µg/mL (Candida albicans [4]) | zone of inhibition at 30 µg/mL (Saccharomyces cerevisiae [5]) | zone of inhibition at 100 µg/mL (Rhizopus arrhizus [6]) | zone of inhibition at 100 µg/mL (Aspergillus niger [7]) | zone of inhibition at 100 µg/mL (Candida albicans [8]) | zone of inhibition at 100 µg/mL (Saccharomyces cerevisiae [9])
Clc1ccccc1C(c1ccccc1)(c1ccccc1)n1ccnc1 [CLOTRIMAZOLE] |  |  |  |  |  |  | 21 mm | 18 mm | 22 mm | 23 mm |  |  |  | 
O=C1CN(/N=C/c2ccc([N+](=O)[O-])o2)C(=O)N1 [NITROFURANTOIN] | 100 µg/mL (≈ 420 µM) | 50 µg/mL (≈ 210 µM) | 50 µg/mL (≈ 210 µM) | 25 µg/mL (≈ 105 µM) | 100 µg/mL (≈ 420 µM) | 50 µg/mL (≈ 210 µM) |  |  |  |  |  |  |  | 
O=C(/C=C/C[C@@H]1CC=CC(=O)O1)CCc1ccccc1 [R-RUGULACTONE] | 100 µg/mL (≈ 370 µM) | 50 µg/mL (≈ 185 µM) | 50 µg/mL (≈ 185 µM) | 50 µg/mL (≈ 185 µM) | 12.5 µg/mL (≈ 46.2 µM) | 25 µg/mL (≈ 92.5 µM) | 11 mm | 14 mm | 7 mm | 7 mm | 12 mm | 16 mm | 8 mm | 8 mm
CN[C@@H]1[C@H](O[C@H]2[C@H](O[C@H]3[C@H](O)[C@@H](O)[C@H](N=C(N)N)[C@@H](O)[C@@H]3N=C(N)N)O[C@@H](C)[C@]2(O)C=O)O[C@@H](CO)[C@H](O)[C@H]1O [STREPTOMYCIN] |  |  |  | 1.56 µg/mL (≈ 2.69 µM) | 1.56 µg/mL (≈ 2.69 µM) | 1.56 µg/mL (≈ 2.69 µM) |  |  |  |  |  |  |  | 

Continued by falling MIC (Bacillus subtilis), values first:

MIC (Bacillus subtilis) | MIC (Staphylococcus aureus) | MIC [1] | MIC (Escherichia coli) | MIC (Pseudomonas aeruginosa) | MIC (Klebsiella pneumoniae) | Structure (SMILES) | zone of inhibition at 30 µg/mL (Rhizopus arrhizus [2]) | zone of inhibition at 30 µg/mL (Aspergillus niger [3]) | zone of inhibition at 30 µg/mL (Candida albicans [4]) | zone of inhibition at 30 µg/mL (Saccharomyces cerevisiae [5]) | zone of inhibition at 100 µg/mL (Rhizopus arrhizus [6]) | zone of inhibition at 100 µg/mL (Aspergillus niger [7]) | zone of inhibition at 100 µg/mL (Candida albicans [8]) | zone of inhibition at 100 µg/mL (Saccharomyces cerevisiae [9])
100 µg/mL (≈ 367 µM) | 50 µg/mL (≈ 184 µM) | 50 µg/mL (≈ 184 µM) | 100 µg/mL (≈ 367 µM) | 25 µg/mL (≈ 91.8 µM) | 100 µg/mL (≈ 367 µM) | O=C1C=CC[C@@H](C/C=C/[C@H](O)CCc2ccccc2)O1 | 12 mm | 11 mm | 8 mm | 8 mm | 14 mm | 14 mm | 10 mm | 11 mm
50 µg/mL (≈ 184 µM) | 100 µg/mL (≈ 367 µM) | 100 µg/mL (≈ 367 µM) | 100 µg/mL (≈ 367 µM) | 50 µg/mL (≈ 184 µM) | 100 µg/mL (≈ 367 µM) | O=C1C=CC[C@@H](C/C=C/[C@@H](O)CCc2ccccc2)O1 | 12 mm | 9 mm | 9 mm | 8 mm | 16 mm | 12 mm | 8 mm | 10 mm
1.56 µg/mL (≈ 4.67 µM) | 1.56 µg/mL (≈ 4.67 µM) | 1.56 µg/mL (≈ 4.67 µM) |  |  |  | CC1(C)S[C@@H]2[C@H](NC(=O)Cc3ccccc3)C(=O)N2[C@H]1C(=O)O [PENICILLIN G] |  |  |  |  |  |  |  | 
